The values that follow come from ChEMBL document CHEMBL1148955, “Chemical constituents from the Colombian medicinal plant Maytenus laevis” (2004).

Test [1] deals with PBMC. The experiment in a line: Induction of TNFalpha production in human PBMC at 1 ug/ml after 48 hrs by ELISA. The format is functional. The method in brief: (§1)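 PBMCs were isolated from heparinized venous blood by Ficoll-Hypaque density gradient centrifugation. Cells were cultured at 1 × 10^6/mL in RPMI 1640 with 10% fetal calf serum, with or without compound at 1 or 10 µg/mL, for 48 h at 37 °C. Cytokines in the culture supernatants were measured by commercial ELISA kits.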
In general terms: An ELISA detects its analyte on a solid surface through an enzyme-linked reagent.

Test [2] relates to PBMC. Nature of the test: Induction of IFN-gamma production in human PBMC at 1 ug/ml after 48 hrs by ELISA. The format is functional, cell-based. The method in brief: as §1
The subject of test [3] is PBMC. Nature of the test: Induction of IL4 production in human PBMC at 1 ug/ml after 48 hrs by ELISA. The format is functional, cell-based. The method in brief: as §1
Test [4] concerns PBMC. The experiment in a line: Induction of IL12 production in human PBMC at 1 ug/ml after 48 hrs by ELISA. The format is functional. The method in brief: as §1
Test [5] relates to PBMC. The experiment in a line: Induction of IL12 production in human PBMC at 10 ug/ml after 48 hrs by ELISA. The format is functional. The procedure, abridged:
as §1

The subject of test [6] is PBMC. Nature of the test: Induction of TNFalpha production in human PBMC at 10 ug/ml after 48 hrs by ELISA. Type of test: functional. The procedure, abridged:
as §1

In test [7] the test system is PBMC. The experiment in a line: Induction of IL10 production in human PBMC at 10 ug/ml after 48 hrs by ELISA. Type of test: functional, cell-based. The procedure, abridged: as §1
For test [8], the system named is PBMC. The experiment in a line: Induction of IL6 production in human PBMC at 10 ug/ml after 48 hrs by ELISA. The format is functional. The procedure, abridged:
as §1

Test [9] relates to PBMC. Nature of the test: Induction of IL4 production in human PBMC at 10 ug/ml after 48 hrs by ELISA. Type of test: functional, cell-based. The method in brief: as §1
Test [10] has as its system PBMC. Nature of the test: Induction of IFN-gamma production in human PBMC at 10 ug/ml after 48 hrs by ELISA. The format is functional, cell-based. The method in brief: as §1
Test [11] concerns PBMC. Nature of the test: Induction of IL6 production in human PBMC at 1 ug/ml after 48 hrs by ELISA. Type of test: functional. The procedure, abridged:
as §1

Test [12] relates to PBMC. Nature of the test: Induction of IL10 production in human PBMC at 1 ug/ml after 48 hrs by ELISA. Type of test: functional, cell-based. The method in brief: as §1

The source made the active and inactive calls. The rule behind the calls is not given here.

For the compound `CC(=O)O[C@@H]1[C@@H]2[C@@H](OC(C)=O)[C@@]34O[C@@]2(C)COC(=O)c2cccnc2C(C)C(C)C(=O)O[C@@H]([C@H](O)[C@H](OC(C)=O)[C@@]3(COC(=O)c2ccccc2)[C@@H]1OC(C)=O)[C@]4(C)O` (some centres undefined), the Activity in test [1] was less than 7.8 pg/mL; in test [4], less than 7.8 pg/mL; in [5], less than 7.8 pg/mL; in [6], less than 7.8 pg/mL; in test [8], 110.1 pg/mL; in [11] it was 136.1 pg/mL. In addition, the result in test [2], in test [3], in [7], in [9], in [10] and in [12] was inactive.

`C[C@H]1[C@H](C)CC[C@]2(CO)CC[C@]3(C)C(=CC[C@@H]4[C@@]5(C)CC[C@H](OC(=O)/C=C/c6ccc(O)c(O)c6)C(C)(C)[C@@H]5CC[C@]43C)[C@H]12`: the Activity was less than 7.8 pg/mL in test [1]; less than 7.8 pg/mL in test [4]; less than 7.8 pg/mL in test [5]; 27.9 pg/mL in test [6]; 607.1 pg/mL in [8]; 28.5 pg/mL in test [11]. The outcome in test [2], in [3], in test [7], in test [9], in test [10] and in test [12] was inactive.

Turning to `CC1(C)[C@H](O)CC[C@]2(C)[C@H]3CC=C4[C@@H]5C[C@](C)(C(=O)O)C[C@@H](O)[C@]5(C)CC[C@@]4(C)[C@]3(C)CC[C@@H]12`, the Activity in test [1] is less than 7.8 pg/mL; in [4], less than 7.8 pg/mL; in test [5], less than 7.8 pg/mL; in [6], less than 7.8 pg/mL; in test [8] it was 16.2 pg/mL; in [11], 32.2 pg/mL. For the same compound, the outcome in test [2], in [3], in [7], in test [9], in test [10] and in [12] was inactive.

For the compound `CC1(C)[C@@H](O)CC[C@]2(C)[C@H]3CC=C4[C@H]5C[C@](C)(C(=O)O)C[C@@H](O)[C@]5(C)CC[C@@]4(C)[C@]3(C)CC[C@@H]12`, the Activity in test [1] was less than 7.8 pg/mL; in test [4], less than 7.8 pg/mL; in test [5], less than 7.8 pg/mL; in test [6], less than 7.8 pg/mL; in test [8], 297.6 pg/mL; in test [11] it was 57.5 pg/mL. Also, the result in test [2], in test [3], in test [7], in test [9], in [10] and in test [12] was inactive.

Turning to `COc1c(O)cc([C@H]2Oc3cc(O)cc(O)c3C(=O)[C@H]2O)cc1O`, the Activity is less than 7.8 pg/mL in [1]; less than 7.8 pg/mL in test [4]; less than 7.8 pg/mL in test [5]; less than 7.8 pg/mL in test [6]; 470.4 pg/mL in test [8]; 279.4 pg/mL in test [11]. The result in test [2], in test [3], in test [7], in test [9], in test [10] and in test [12] was inactive.

Consider `COc1c(O)cc([C@H]2Oc3cc(O)cc(O)c3C[C@H]2O)cc1O`, for which the Activity was less than 7.8 pg/mL in test [1]; less than 7.8 pg/mL in test [4]; less than 7.8 pg/mL in test [5]; less than 7.8 pg/mL in test [6]; 662.9 pg/mL in test [8]; less than 7.8 pg/mL in test [11]. Moreover, the result in test [2], in test [3], in test [7], in [9], in test [10] and in [12] was inactive.

Regarding `COc1ccc([C@H]2Oc3cc(O)cc(O)c3C[C@H]2O)cc1OC`, the Activity was less than 7.8 pg/mL in test [1]; less than 7.8 pg/mL in test [4]; less than 7.8 pg/mL in test [5]; less than 7.8 pg/mL in test [6]; 198.6 pg/mL in [8]; 473.4 pg/mL in test [11]. Besides, the result in test [2], in [3], in [7], in [9], in test [10] and in test [12] was inactive.

On to `COc1ccc(C(=O)O[C@@H]2C[C@](C)(O)[C@H]3[C@H](O[C@@H]4O[C@H](CO)[C@@H](O)[C@H](O)[C@H]4O)OC=C[C@H]32)cc1OC`, for which the Activity in test [1] is 12.6 pg/mL; in test [4], 27.2 pg/mL; in test [5], less than 7.8 pg/mL; in test [6], less than 7.8 pg/mL; in [8], 38.1 pg/mL; in [11] it was 849.5 pg/mL. For the same compound, the result in test [2], in test [3], in [7], in test [9], in [10] and in test [12] was inactive.

With `CC(=O)OC[C@]12[C@H](OC(C)=O)[C@H](OC(C)=O)[C@@H]3[C@@H](OC(=O)c4ccccc4)[C@@]14O[C@@]3(C)COC(=O)c1cccnc1C(C)C(C)C(=O)O[C@@H]([C@H](OC(C)=O)[C@@H]2OC(=O)c1ccccc1)[C@]4(C)O` (some centres undefined), the Activity in [1] was 26.7 pg/mL; in test [4], 17.3 pg/mL; in [5], less than 7.8 pg/mL; in test [6], less than 7.8 pg/mL; in [8], 260.8 pg/mL; in test [11], 463 pg/mL. For the same compound, the outcome in [2], in test [3], in test [7], in test [9], in [10] and in test [12] was inactive.

On to `CC1(C)[C@@H](O)CC[C@]2(C)[C@H]3CC=C4[C@@H]5C[C@](C)(C(=O)O)C[C@H](O)[C@]5(C)CC[C@@]4(C)[C@]3(C)CC[C@@H]12` [MAYTENFOLIC ACID], for which the Activity was less than 7.8 pg/mL in test [1]; less than 7.8 pg/mL in test [4]; less than 7.8 pg/mL in test [5]; less than 7.8 pg/mL in test [6]; 76.1 pg/mL in [8]; 380 pg/mL in test [11].
